One experiment deals with p67^1 (residues 572–612). Nature of the experiment: ELISA, binding to p67^1. On the set-up: species or system Theileria parva. The conditions noted are these: 50 nM antibody. The essentials:
(§1)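 Proteins coated overnight at 4°C in PBS: full-length C-His p67 (Expi293, Ni-NTA), p67 fragments (E. coli BL21(DE3), GST/6xHis fusion, glutathione resin, TEV cleavage where needed), ubiquitin or BSA. Fab detected with HRP anti-FLAG, IgG with HRP anti-Fc. Eight washes with PBS/0.25% Tween 20 between steps. TMB 2 min, stopped with 1.0 M phosphoric acid, A450 read.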
On the technique in general: In an ELISA, binding on a coated surface is turned into a signal by an enzyme label.

A further experiment has as its system full‐length p67. Nature of the experiment: ELISA, binding to full-length p67. Set-up: species or system Theileria parva. To be noted: 50 nM antibody. The essentials: as §1
In another experiment the test system is ubiquitin. Put plainly: ELISA, negative control protein ubiquitin. The format is binding. To be noted: serial dilutions of Fab. Summed up: as §1
In the next experiment the test system is T. parva sporozoites. Nature of the experiment: In vitro sporozoite neutralization assay with bovine PBMCs. The conditions noted are these: exact values not determined due to incomplete fitting. Format: cell-based, Theileria parva.
Experiment [1] concerns His‐p67C (p67 residues 572–651). Put plainly: ELISA, binding to immobilized p67C. Set-up: species or system Theileria parva. The conditions noted are these: 50 nM antibody. Summed up: as §1
The next experiment relates to bovine serum albumin. Nature of the experiment: ELISA, negative control protein BSA. The format is binding. To be noted: serial dilutions of Fab. The essentials: as §1

B1: Fab B11: phage-derived synthetic human Fab binding p67C, neutralizes T. parva sporozoites (antibody, V domains shown)
VH: EVQLVESGGGLVQPGGSLRLSCAASGFNISSSSIHWVRQAPGKGLEWVASISPYYSSTSYADSVKGRFTISADTSKNTAYLQMNSLRAEDTAVYYCARGPGYAMDYWGQGTLVTVSS
VL: DIQMTQSPSSLSASVGDRVTITCRASQSVSSAVAWYQQKPGKAPKLLIYSASSLYSGVPSRFSGSRSGTDFTLTISSLQPEDFATYYCQQYYYAPITFGQGTKVEIK
For B1, the “Binding to p67^1” value with p67^1 (residues 572–612) is listed as “bound”. In addition, the “Binding to full-length p67” value in the experiment with full‐length p67 is given as “bound”. For the same molecule, the “Binding to control protein ubiquitin” value with ubiquitin is reported as “no detectable binding”. Besides, the “Fold less neutralizing potency than IgGs B11 and 21.4” value with T. parva sporozoites is on record as “roughly 10 fold”. Besides, the “Binding to p67C” value in experiment [1] was “bound”. Also, in the experiment on bovine serum albumin, the “Binding to control protein bovine serum albumin” value is given as “no detectable binding”.

For the origin of these results see publication PMC12086512 (Protein Science : A Publication of the Protein Society, 2025).
